Data set [1] in a line: Fraction unbound in 100% rat plasma. The data set is classed as ADME, cell-free. The procedure, abridged: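 Unbound fraction measured in 100% rat plasma.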
The test system of data set [2] is Rattus norvegicus. Put plainly: Antinociceptive activity in rat inflammatory pain model assessed as reversal of CFA-induced mechanical allodynia at 10 mg/kg, po after 3 hrs. In kind it is functional. The procedure, abridged: (§1)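 Rats given intraplantar complete Freund's adjuvant in the hind paws to induce inflammatory pain; mechanical allodynia assessed 1 and 3 h after a single oral dose. Percent reversal per rat calculated as (postdose − predose)/(preinjury − predose), averaged over n = 6 rats.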

Data set [3] deals with Rattus norvegicus. The data set can be described thus: Antinociceptive activity in rat inflammatory pain model assessed as reversal of CFA-induced mechanical allodynia at 10 mg/kg, po after 1 hr. The data set is classed as functional. The gist of the method:
as §1

Data set [4] can be described thus: Half life in rat at 3 mg/kg, po and 1 mg/kg, iv. In kind it is ADME, organism-based. Conditions: in vivo. The procedure, abridged: (§2)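 Rats dosed 3 mg/kg orally and 1 mg/kg intravenously; PK parameters derived from whole-blood concentrations. Normalized oral AUC given in μM·h·kg/mg, clearance in mL/min/kg, plus half-life and oral bioavailability.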
A short description of data set [5]: Clearance in rat at 3 mg/kg, po and 1 mg/kg, iv. The data set is classed as ADME, organism-based. Conditions: in vivo. The gist of the method:
as §2

Data set [6] is described as follows: Oral bioavailability in rat at 3 mg/kg. The data set is classed as ADME, organism-based. Conditions: in vivo. The gist of the method: as §2
The next data set deals with MDR1 (ABCB1) (Homo sapiens, UniProt P08183). Put plainly: Activity at human MDR1 expressed in MDCK2 cells assessed as apparent permeability by LC/MS/MS analysis. In kind it is ADME, cell-based, MDCK-II. Conditions: MDCK-MDR1.
Chain of MDR1 (ABCB1) (P08183 whole entry): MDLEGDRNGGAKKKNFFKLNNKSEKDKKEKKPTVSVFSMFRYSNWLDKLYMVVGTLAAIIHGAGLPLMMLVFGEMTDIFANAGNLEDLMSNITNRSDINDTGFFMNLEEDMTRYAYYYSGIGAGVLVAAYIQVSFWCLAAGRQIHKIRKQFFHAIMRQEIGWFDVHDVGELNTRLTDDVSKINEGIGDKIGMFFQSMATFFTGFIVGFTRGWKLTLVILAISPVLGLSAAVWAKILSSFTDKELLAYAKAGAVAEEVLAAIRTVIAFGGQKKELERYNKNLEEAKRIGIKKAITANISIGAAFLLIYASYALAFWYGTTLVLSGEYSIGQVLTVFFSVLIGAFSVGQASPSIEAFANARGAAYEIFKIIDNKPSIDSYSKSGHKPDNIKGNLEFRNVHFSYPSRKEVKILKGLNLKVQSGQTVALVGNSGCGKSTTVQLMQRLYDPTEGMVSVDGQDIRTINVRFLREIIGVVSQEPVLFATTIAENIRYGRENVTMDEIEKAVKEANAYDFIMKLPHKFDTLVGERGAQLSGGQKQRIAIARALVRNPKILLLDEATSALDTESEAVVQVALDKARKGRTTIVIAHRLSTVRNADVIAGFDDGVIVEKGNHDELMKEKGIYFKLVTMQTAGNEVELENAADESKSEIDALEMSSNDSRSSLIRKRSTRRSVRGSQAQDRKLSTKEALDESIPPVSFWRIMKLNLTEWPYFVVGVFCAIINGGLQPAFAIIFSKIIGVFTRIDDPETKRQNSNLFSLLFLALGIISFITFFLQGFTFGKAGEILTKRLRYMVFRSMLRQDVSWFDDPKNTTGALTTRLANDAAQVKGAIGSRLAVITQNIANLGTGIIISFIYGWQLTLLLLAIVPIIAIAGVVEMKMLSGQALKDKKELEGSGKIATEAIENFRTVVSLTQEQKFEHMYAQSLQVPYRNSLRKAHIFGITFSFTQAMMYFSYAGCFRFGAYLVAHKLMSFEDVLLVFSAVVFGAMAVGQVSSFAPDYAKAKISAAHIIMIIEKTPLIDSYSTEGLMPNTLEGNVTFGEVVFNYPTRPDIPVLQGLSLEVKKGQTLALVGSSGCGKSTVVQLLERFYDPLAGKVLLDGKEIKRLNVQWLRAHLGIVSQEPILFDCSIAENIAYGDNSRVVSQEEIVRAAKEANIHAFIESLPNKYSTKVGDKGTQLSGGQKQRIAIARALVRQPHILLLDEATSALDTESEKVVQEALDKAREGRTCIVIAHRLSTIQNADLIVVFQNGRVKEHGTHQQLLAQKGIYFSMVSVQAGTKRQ
Data set [7] relates to Rattus norvegicus. The data set can be described thus: Normalized AUC in rat whole blood at 3 mg/kg, po. In kind it is ADME, organism-based. More on the design: dose 3 mg/kg, route oral. Conditions: in vivo. The procedure, abridged: as §2
The nature of data set [8]: Metabolic stability in human liver microsomes assessed as compound remaining at 10 uM after 1 hr in presence of NADPH. In kind it is ADME. Conditions: read-out: Stability. The gist of the method:
(§3)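 Liver microsomes (rat or human) incubated with compound and NADPH for 1 h; percent of parent remaining. Table footnote gives 10 μM compound, 1 mM NADPH, 1 mg/mL protein; text gives 1 μM substrate, 1 mg/mL protein.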
In general terms: Microsomes from liver hold many membrane-bound enzymes, among them those of drug oxidation.

The nature of data set [9]: Metabolic stability in rat liver microsomes assessed as compound remaining at 10 uM after 1 hr in presence of NADPH. In kind it is ADME. Conditions: read-out: Stability. The gist of the method: as §3
For data set [10], the target named is T1, Nuclear receptor subfamily 1 group I member 2 (Homo sapiens, UniProt O75469).
T1 sequence (O75469 whole entry): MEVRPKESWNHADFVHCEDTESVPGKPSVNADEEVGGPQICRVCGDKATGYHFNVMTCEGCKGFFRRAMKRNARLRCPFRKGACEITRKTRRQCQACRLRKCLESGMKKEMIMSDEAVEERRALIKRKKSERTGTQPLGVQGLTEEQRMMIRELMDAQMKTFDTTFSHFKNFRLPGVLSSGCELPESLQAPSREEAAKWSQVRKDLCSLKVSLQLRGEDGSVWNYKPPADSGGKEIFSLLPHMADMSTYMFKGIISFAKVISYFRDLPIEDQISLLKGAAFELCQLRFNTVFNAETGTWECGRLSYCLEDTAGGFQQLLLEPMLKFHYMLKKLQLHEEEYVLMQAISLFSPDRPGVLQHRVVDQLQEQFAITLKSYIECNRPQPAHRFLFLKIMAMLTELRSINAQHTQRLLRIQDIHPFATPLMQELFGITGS
Put plainly: Activation of PXR (unknown origin).

Data set [11] addresses Voltage-dependent N-type calcium channel subunit alpha-1B (Homo sapiens, UniProt Q00975). The data set can be described thus: Inhibition of Cav2.2-mediated calcium influx in HEK cells by FLIPR assay. The data set is classed as cell-based, HEK293. The gist of the method:
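Cav2.2 calcium-influx FLIPR assay; compounds screened for percent inhibition at single concentration, active ones titrated for IC50; values averaged over n ≥ 3.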

The subject of data set [12] is Rattus norvegicus. Put plainly: Antinociceptive activity in rat inflammatory pain model assessed as reversal of CFA-induced mechanical allodynia at 30 mg/kg, po after 3 hrs. In kind it is functional. The gist of the method:
as §1

Data set [13] relates to Rattus norvegicus. The data set can be described thus: Antinociceptive activity in rat inflammatory pain model assessed as reversal of CFA-induced mechanical allodynia at 30 mg/kg, po after 1 hr. In kind it is functional. The procedure, abridged: as §1
For a further data set, the target named is Cytochrome P450 3A4 (Homo sapiens, UniProt P08684). The data set can be described thus: Inhibition of CYP3A4 (unknown origin). The data set is classed as ADME.
Chain of Cytochrome P450 3A4 (P08684 whole entry): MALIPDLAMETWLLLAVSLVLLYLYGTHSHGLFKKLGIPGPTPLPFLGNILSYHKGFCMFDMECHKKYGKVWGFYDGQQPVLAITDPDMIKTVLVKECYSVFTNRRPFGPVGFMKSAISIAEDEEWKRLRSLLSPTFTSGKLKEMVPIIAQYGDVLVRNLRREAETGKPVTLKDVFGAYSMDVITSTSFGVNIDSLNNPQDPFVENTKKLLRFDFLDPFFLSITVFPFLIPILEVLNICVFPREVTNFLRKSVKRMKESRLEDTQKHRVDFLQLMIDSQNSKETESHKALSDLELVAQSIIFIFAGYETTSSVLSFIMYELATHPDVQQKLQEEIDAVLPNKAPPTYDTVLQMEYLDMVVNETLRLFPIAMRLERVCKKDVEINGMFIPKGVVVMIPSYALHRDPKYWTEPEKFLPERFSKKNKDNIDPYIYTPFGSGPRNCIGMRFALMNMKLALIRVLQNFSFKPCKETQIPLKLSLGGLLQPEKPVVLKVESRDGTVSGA

Chain of Voltage-dependent N-type calcium channel subunit alpha-1B (Q00975 whole entry): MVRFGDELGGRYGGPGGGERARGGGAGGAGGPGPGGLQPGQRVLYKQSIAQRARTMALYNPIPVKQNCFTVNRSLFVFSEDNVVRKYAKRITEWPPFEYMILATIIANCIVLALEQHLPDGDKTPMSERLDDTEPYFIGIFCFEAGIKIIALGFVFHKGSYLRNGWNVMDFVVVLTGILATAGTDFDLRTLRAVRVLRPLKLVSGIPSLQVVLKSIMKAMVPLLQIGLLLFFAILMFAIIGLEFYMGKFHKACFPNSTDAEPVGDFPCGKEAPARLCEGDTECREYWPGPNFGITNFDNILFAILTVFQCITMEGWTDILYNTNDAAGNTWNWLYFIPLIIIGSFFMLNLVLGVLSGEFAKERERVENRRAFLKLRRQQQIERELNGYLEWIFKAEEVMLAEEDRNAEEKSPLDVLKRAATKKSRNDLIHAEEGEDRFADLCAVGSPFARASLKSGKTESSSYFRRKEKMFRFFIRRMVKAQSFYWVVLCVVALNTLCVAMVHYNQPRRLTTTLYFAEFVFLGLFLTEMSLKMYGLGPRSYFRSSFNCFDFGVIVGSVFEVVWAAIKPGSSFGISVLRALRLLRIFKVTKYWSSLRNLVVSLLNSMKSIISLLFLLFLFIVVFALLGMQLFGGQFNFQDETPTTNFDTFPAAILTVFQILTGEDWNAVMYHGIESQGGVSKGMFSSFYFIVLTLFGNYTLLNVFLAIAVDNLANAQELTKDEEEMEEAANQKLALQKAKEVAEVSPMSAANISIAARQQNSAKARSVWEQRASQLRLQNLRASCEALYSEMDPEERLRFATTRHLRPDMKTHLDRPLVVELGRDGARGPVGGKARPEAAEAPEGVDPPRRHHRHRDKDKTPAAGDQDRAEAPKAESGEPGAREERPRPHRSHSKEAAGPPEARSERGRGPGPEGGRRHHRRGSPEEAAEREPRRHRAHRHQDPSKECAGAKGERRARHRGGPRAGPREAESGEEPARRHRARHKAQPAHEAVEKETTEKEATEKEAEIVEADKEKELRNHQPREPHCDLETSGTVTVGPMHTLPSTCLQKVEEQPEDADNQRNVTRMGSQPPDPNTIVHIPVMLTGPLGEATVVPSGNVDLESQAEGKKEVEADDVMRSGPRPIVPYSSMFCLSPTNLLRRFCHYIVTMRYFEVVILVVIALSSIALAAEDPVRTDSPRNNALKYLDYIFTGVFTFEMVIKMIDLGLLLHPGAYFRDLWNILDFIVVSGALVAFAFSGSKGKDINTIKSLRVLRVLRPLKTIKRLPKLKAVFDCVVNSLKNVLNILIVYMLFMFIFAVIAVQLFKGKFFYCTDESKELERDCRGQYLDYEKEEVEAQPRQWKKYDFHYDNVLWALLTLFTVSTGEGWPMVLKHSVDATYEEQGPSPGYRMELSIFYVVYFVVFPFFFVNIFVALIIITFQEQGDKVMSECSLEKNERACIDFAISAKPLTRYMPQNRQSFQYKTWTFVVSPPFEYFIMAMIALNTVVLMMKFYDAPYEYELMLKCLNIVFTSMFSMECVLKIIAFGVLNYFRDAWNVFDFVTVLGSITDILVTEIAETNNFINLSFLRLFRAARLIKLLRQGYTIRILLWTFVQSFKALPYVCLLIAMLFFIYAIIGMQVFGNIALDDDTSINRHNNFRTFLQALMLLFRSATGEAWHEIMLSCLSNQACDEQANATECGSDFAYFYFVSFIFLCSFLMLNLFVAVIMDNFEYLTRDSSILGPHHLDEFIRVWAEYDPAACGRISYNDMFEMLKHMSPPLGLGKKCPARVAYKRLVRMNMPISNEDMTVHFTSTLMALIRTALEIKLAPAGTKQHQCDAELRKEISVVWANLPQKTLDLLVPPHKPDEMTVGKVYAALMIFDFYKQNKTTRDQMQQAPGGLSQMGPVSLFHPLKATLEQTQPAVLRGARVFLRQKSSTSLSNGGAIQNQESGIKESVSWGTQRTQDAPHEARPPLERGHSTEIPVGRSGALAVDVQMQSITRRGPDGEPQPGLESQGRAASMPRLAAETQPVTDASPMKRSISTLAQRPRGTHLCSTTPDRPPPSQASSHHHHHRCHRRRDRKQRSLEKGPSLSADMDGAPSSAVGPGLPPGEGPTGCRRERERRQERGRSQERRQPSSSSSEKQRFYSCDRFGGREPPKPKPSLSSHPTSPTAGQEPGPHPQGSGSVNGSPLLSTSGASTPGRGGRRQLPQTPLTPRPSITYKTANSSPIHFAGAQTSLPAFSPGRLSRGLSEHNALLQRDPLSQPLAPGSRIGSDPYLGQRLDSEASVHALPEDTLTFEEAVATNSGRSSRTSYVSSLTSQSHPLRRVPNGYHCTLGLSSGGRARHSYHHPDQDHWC

As for `CC(C)(C1CCN(C(=O)c2ccc(S(C)(=O)=O)cc2OC(F)(F)F)CC1)S(=O)(=O)c1cccc(C(F)(F)F)c1`, the fraction unbound in [1] was 0.013. Moreover, the Efficacy amounted to 30% in the data set with Rattus norvegicus [2] and 21% in the data set with Rattus norvegicus [3]. The same molecule had a half-life in [4] of 2.3 h. For the same molecule, in [5], the clearance amounted to 1.62 L/h/kg. Further, in data set [6], the bioavailability was 95%. At MDR1 (ABCB1), the Papp came to 350 nm/s. In the data set on Rattus norvegicus [7], the AUC/dose amounted to 0.97 µM·kg·h/mg. For the same molecule, the remaining at 1 h, 10 µM was 62% in [8] and 73% in [9]. In addition, in data set [10], the concentration giving a half-maximal response (EC50) is greater than 30 µM. The IC50 in data set [11] was 0.092 µM.

For the molecule `CC(C)(C1CCN(C(=O)c2cc(F)ccc2S(C)(=O)=O)CC1)S(=O)(=O)c1cccc(C(F)(F)F)c1`, in [1], the fraction unbound was 0.068. Besides, the Efficacy with Rattus norvegicus [12] is 54%; in the data set with Rattus norvegicus [13], 57%; with Rattus norvegicus [2], 49%; in the data set with Rattus norvegicus [3], 36%. In [5], this molecule displayed a clearance of 1.74 L/h/kg. In addition, the bioavailability in [6] was determined as 24%. Besides, the Papp on MDR1 (ABCB1) was found to be 350 nm/s. Further, the IC50 against Cytochrome P450 3A4 was 10 µM; in data set [11] it was 0.51 µM. This molecule yielded an AUC/dose in the data set with Rattus norvegicus [7] of 0.27 µM·kg·h/mg. For the same molecule, the values for the remaining at 1 h, 10 µM in [8] and in data set [9] were 64% and 68%, respectively. Also, a half-maximal response in [10] (EC50) required 2.5 µM.

The fraction unbound is free concentration divided by total concentration. The half-life is the time in which the quantity being followed falls by half. Read a low half-life as rapid decline. Usually bioavailability stands for dose-corrected exposure relative to a reference, in per cent. Usually Papp stands for a coefficient for how fast a substance crosses the barrier. The term EC50 denotes the concentration at which the effect is half-maximal. The low end stands for a more potent agent, the high end for a less potent agent. The term IC50 denotes the point on the concentration scale where inhibition reaches its midpoint.

Source of the values: ChEMBL document CHEMBL3091454, “Improved Cav2.2 Channel Inhibitors through a gem-Dimethylsulfone Bioisostere Replacement of a Labile Sulfonamide” (ACS Med Chem Lett, 2013).
